One series deals with K562. As to the kind of experiment: Antiproliferative activity against human K562 cells after 72 hrs by MTS assay. The series is classed as functional, cell-based. (In general: Tetrazolium dyes change colour on reduction, which living cells bring about.)
In series [1] the target is Inosine-5'-monophosphate dehydrogenase 2 (Homo sapiens, UniProt P12268). As to the kind of experiment: Inhibition of human IMPDH2.
Series [2] has as its target Inosine-5'-monophosphate dehydrogenase 1 (Homo sapiens, UniProt P20839). As to the kind of experiment: Inhibition of human IMPDH1. The essentials:
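Run in duplicate with IMPDH type 1 (100 nM; line 2) or type 2 (30 nM; line 3) in 50 mM Tris pH 8.0, 100 mM KCl, 1 mM DTT, with IMP and NAD substrates. Inhibitors were added from DMSO to 1% final. At 25 °C, NADH formation was followed at 340 nm. Ki(app) came from fitting steady-state velocities versus inhibitor concentration to the Morrison equation.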

Series [3] can be described thus: Selectivity ratio of IC50 for human K562 cells to Ki for human IMPDH2. It is filed as ADME, cell-based.

Bounds are passed on as bounds.

Chain of Inosine-5'-monophosphate dehydrogenase 1 (P20839 whole entry): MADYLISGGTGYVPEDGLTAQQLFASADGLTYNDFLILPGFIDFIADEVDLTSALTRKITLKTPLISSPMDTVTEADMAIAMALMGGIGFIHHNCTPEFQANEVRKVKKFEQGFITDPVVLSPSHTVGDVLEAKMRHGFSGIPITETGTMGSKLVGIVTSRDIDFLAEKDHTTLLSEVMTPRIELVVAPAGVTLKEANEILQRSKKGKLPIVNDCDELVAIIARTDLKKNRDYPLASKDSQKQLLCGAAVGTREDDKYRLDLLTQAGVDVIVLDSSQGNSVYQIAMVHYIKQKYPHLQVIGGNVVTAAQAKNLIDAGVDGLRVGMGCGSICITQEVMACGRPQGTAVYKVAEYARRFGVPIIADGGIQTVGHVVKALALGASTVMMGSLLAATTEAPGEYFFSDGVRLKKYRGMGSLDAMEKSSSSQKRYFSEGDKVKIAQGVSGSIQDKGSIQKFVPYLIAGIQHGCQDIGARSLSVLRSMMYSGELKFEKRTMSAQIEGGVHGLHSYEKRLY

As a reminder, the IC50 is the concentration that inhibits the measured activity by half. Low values mean higher potency, high ones lower potency. One may read the Ki as a measure of affinity in units of concentration, obtained from inhibition or displacement. The low end stands for tighter binding, the high end for weaker binding. For `COc1cc(C/C=C(\C)CCC(=O)O)ccc1-c1cnco1`, in the series with K562 (Homo sapiens, K562, 72 h), the IC50 was above 100 µM. The inhibition constant Ki in series [1] was determined as 14.3 µM; in series [2], 42.8 µM.
On to `COc1ccc(C/C=C(\C)CCC(=O)O)cc1-c1cnco1`, for which the IC50 with K562 (Homo sapiens, K562, 72 h) was above 100 µM. In addition, the inhibition constant Ki was determined as 8.7 µM in series [1] and 20.8 µM in series [2].
In the case of `COc1c(C/C=C(\C)CCC(=O)O)cc(-c2cnco2)c(OC)c1C`, the Ki in series [1] and in series [2] was above 100 µM throughout.
In the series on K562 (Homo sapiens, K562, 72 h), `COc1cc(OC)c(-c2cnco2)cc1C/C=C(/C)CCC(=O)O` came in with a 50% inhibitory concentration (IC50) of 71 µM. Also, the figures for the Ki in series [1] and in series [2] were 30.1 µM and 97.3 µM, respectively.
Molecule `COc1cc(OC)c(-c2cnco2)cc1C/C=C(\C)CCC(=O)O` (stereo in doubt; 3) showed a concentration for half-maximal inhibition (IC50) in the series with K562 (Homo sapiens, K562, 72 h) of 56 µM. For the same molecule, the Ki in series [1] is 4.3 µM; in series [2], 16 µM. Further, in series [3], the Ratio was found to be 10.
`COc1cc(OC)c(-c2cnco2)cc1C/C=C(\C)CCC(=O)O` (stereo in doubt; 3-E) returned a concentration for half-maximal inhibition (IC50) with K562 (k562) of 88 µM. Further, the Ki in series [1] amounted to 2.3 µM; in series [2] it was 10.3 µM.

(Values after ChEMBL document CHEMBL1152226 (Bioorg Med Chem, 2008).)
